In ChEMBL document CHEMBL4118285, “Synthesis and antibacterial activity of novel ketolides with 11,12-quinoylalkyl side chains” (2018):
≈ marks a conversion by molar mass, not a printed value.

Columns and labels:
Format in all cases: functional
Staphylococcus aureus [1] = assay: Antibacterial activity against methicillin-sensitive Staphylococcus aureus 11B122 by broth microdilution method
In short: (§1)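 MICs were determined by broth microdilution following CLSI recommendations, with clarithromycin and telithromycin run as reference antibiotics.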

Streptococcus pneumoniae [2] = assay: Antibacterial activity against erythromycin-resistant Streptococcus pneumoniae 11 J011 by broth microdilution method
In short: (§2)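 MIC values were determined by broth microdilution following Clinical and Laboratory Standards Institute (CLSI) recommendations.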

Haemophilus influenzae [3] = assay: Antibacterial activity against azithromycin-resistant Haemophilus influenzae 11Q373 by broth microdilution method; in short: as §2
[4] = tested on: Staphylococcus epidermidis; assay: Antibacterial activity against methicillin-sensitive Staphylococcus epidermidis 11X315 by broth microdilution method; in short: as §2
[5] = tested on: Staphylococcus epidermidis; assay: Antibacterial activity against methicillin-resistant Staphylococcus epidermidis 11C176 by broth microdilution method; in short: as §2
Staphylococcus aureus [6] = assay: Antibacterial activity against methicillin-resistant Staphylococcus aureus 11B117 by broth microdilution method; in short: as §2
Streptococcus pyogenes [7] = assay: Antibacterial activity against erythromycin-sensitive Streptococcus pyogenes 11L264 by broth microdilution method; in short: as §1
Haemophilus influenzae [8] = assay: Antibacterial activity against azithromycin-sensitive Haemophilus influenzae 11P042 by broth microdilution method; in short: as §1
Streptococcus pneumoniae [9] = assay: Antibacterial activity against erythromycin-sensitive Streptococcus pneumoniae 11G364 by broth microdilution method; in short: as §1
Streptococcus pyogenes [10] = assay: Antibacterial activity against erythromycin-resistant Streptococcus pyogenes 11 N369 by broth microdilution method; in short: as §2
Pseudomonas aeruginosa = assay: Antibacterial activity against Pseudomonas aeruginosa ATCC 27853 by broth microdilution method; in short: as §1
Moraxella catarrhalis [11] = assay: Antibacterial activity against clarithromycin-resistant Moraxella catarrhalis 12-2 by broth microdilution method; in short: as §2
Streptococcus pyogenes [12] = assay: Antibacterial activity against methicillin-resistant Streptococcus pyogenes 12-1 by broth microdilution method; in short: as §2
Klebsiella pneumoniae = assay: Antibacterial activity against extended spectrum beta-lactamases producing Klebsiella pneumoniae ATCC 700603 by broth microdilution method; in short: as §1
Escherichia coli = assay: Antibacterial activity against extended spectrum beta-lactamases non-producing Escherichia coli ATCC 25922 by broth microdilution method; in short: as §1
Streptococcus pyogenes [13] = assay: Antibacterial activity against […] Streptococcus pyogenes 12-8 by broth microdilution method; in short: as §1
[14] = tested on: Staphylococcus epidermidis; assay: Antibacterial activity against methicillin-sensitive Staphylococcus epidermidis ATCC 12228 by broth microdilution method; in short: as §1
Moraxella catarrhalis [15] = assay: Antibacterial activity against clarithromycin-sensitive Moraxella catarrhalis 12-1 by broth microdilution method; in short: as §1
[16] = tested on: Staphylococcus epidermidis; assay: Antibacterial activity against methicillin-resistant Staphylococcus epidermidis 13-3 by broth microdilution method; in short: as §2
Staphylococcus aureus [17] = assay: Antibacterial activity against methicillin-resistant Staphylococcus aureus ATCC 33591 by broth microdilution method; in short: as §2
Staphylococcus aureus [18] = assay: Antibacterial activity against methicillin-sensitive Staphylococcus aureus ATCC 29213 by broth microdilution method; in short: as §1

SMILES | MIC (Staphylococcus aureus [1]) | MIC (Streptococcus pneumoniae [2]) | MIC (Haemophilus influenzae [3]) | MIC [4] | MIC [5] | MIC (Staphylococcus aureus [6]) | MIC (Streptococcus pyogenes [7]) | MIC (Haemophilus influenzae [8]) | MIC (Streptococcus pneumoniae [9]) | MIC (Pseudomonas aeruginosa) | MIC (Moraxella catarrhalis [11]) | MIC (Streptococcus pyogenes [12]) | MIC (Klebsiella pneumoniae) | MIC (Escherichia coli) | MIC (Streptococcus pyogenes [13]) | MIC [14] | MIC (Moraxella catarrhalis [15]) | MIC [16] | MIC (Staphylococcus aureus [17]) | MIC (Staphylococcus aureus [18]) | other results
CC[C@H]1OC(=O)[C@H](C)C(=O)[C@H](C)[C@@H](O[C@@H]2O[C@H](C)C[C@H](N(C)C)[C@H]2O)[C@](C)(OC)C[C@@H](C)C(=O)[C@H](C)[C@H]2N(CCCOc3cnc4ccccc4c3)C(=O)O[C@]12C | 0.125 µg/mL (≈ 0.157 µM) | 0.062 µg/mL (≈ 0.0777 µM) | 8 µg/mL (≈ 10 µM) | 0.062 µg/mL (≈ 0.0777 µM) | 0.25 µg/mL (≈ 0.313 µM) | > 64 µg/mL | 0.008 µg/mL (≈ 0.01 µM) | 1 µg/mL (≈ 1.25 µM) | ≤ 0.004 µg/mL |  |  |  |  |  |  |  |  |  |  |  | MIC (Streptococcus pyogenes [10]): 1 µg/mL (≈ 1.25 µM)
CC[C@H]1OC(=O)[C@H](C)C(=O)[C@H](C)[C@@H](O[C@@H]2O[C@H](C)C[C@H](N(C)C)[C@H]2O)[C@](C)(OC)C[C@@H](C)C(=O)[C@H](C)[C@H]2N(CCCCc3cnc4ccccc4c3)C(=O)O[C@]12C | 0.125 µg/mL (≈ 0.157 µM) | 0.062 µg/mL (≈ 0.0779 µM) | 4 µg/mL (≈ 5.03 µM) | 0.062 µg/mL (≈ 0.0779 µM) | 0.062 µg/mL (≈ 0.0779 µM) | 64 µg/mL (≈ 80.4 µM) | 0.008 µg/mL (≈ 0.0101 µM) | 0.5 µg/mL (≈ 0.628 µM) | ≤ 0.004 µg/mL |  |  |  |  |  |  |  |  |  |  |  | MIC (Streptococcus pyogenes [10]): 0.5 µg/mL (≈ 0.628 µM)
CC[C@H]1OC(=O)[C@H](C)C(=O)[C@H](C)[C@@H](O[C@@H]2O[C@H](C)C[C@H](N(C)C)[C@H]2O)[C@](C)(OC)C[C@@H](C)C(=O)[C@H](C)[C@H]2N(CC/C=C/c3cncc4cc(OC)ccc34)C(=O)O[C@]12C |  |  |  |  |  |  |  |  |  | 64 µg/mL (≈ 77.7 µM) | 8 µg/mL (≈ 9.71 µM) | 32 µg/mL (≈ 38.8 µM) | > 256 µg/mL | 64 µg/mL (≈ 77.7 µM) | 0.015 µg/mL (≈ 0.0182 µM) | 0.015 µg/mL (≈ 0.0182 µM) | 0.015 µg/mL (≈ 0.0182 µM) | 64 µg/mL (≈ 77.7 µM) | 64 µg/mL (≈ 77.7 µM) | 0.06 µg/mL (≈ 0.0728 µM) | 
CC[C@H]1OC(=O)[C@H](C)C(=O)[C@H](C)[C@@H](O[C@@H]2O[C@H](C)C[C@H](N(C)C)[C@H]2O)[C@](C)(OC)C[C@@H](C)C(=O)[C@H](C)[C@H]2N(CC/C=C/c3cncc4cc(OCc5ccccc5)ccc34)C(=O)O[C@]12C |  |  |  |  |  |  |  |  |  | > 256 µg/mL | 8 µg/mL (≈ 8.89 µM) | 8 µg/mL (≈ 8.89 µM) | > 256 µg/mL | > 256 µg/mL | 0.25 µg/mL (≈ 0.278 µM) | 1 µg/mL (≈ 1.11 µM) | 0.5 µg/mL (≈ 0.555 µM) | 16 µg/mL (≈ 17.8 µM) | 8 µg/mL (≈ 8.89 µM) | 1 µg/mL (≈ 1.11 µM) | 
CC[C@H]1OC(=O)[C@H](C)C(=O)[C@H](C)[C@@H](O[C@@H]2O[C@H](C)C[C@H](N(C)C)[C@H]2O)[C@](C)(OC)C[C@@H](C)C(=O)[C@H](C)[C@H]2N(CC/C=C/c3cncc4ccc(OCc5ccccc5)cc34)C(=O)O[C@]12C |  |  |  |  |  |  |  |  |  | > 256 µg/mL | 4 µg/mL (≈ 4.44 µM) | 8 µg/mL (≈ 8.89 µM) | > 256 µg/mL | > 256 µg/mL | 0.125 µg/mL (≈ 0.139 µM) | 1 µg/mL (≈ 1.11 µM) | 1 µg/mL (≈ 1.11 µM) | 8 µg/mL (≈ 8.89 µM) | 8 µg/mL (≈ 8.89 µM) | 1 µg/mL (≈ 1.11 µM) | 
CC[C@H]1OC(=O)[C@H](C)[C@@H](O[C@H]2C[C@@](C)(OC)[C@@H](O)[C@H](C)O2)[C@H](C)[C@@H](O[C@@H]2O[C@H](C)C[C@H](N(C)C)[C@H]2O)[C@](C)(OC)C[C@@H](C)C(=O)[C@H](C)[C@@H](O)[C@]1(C)O [CLARITHROMYCIN] | 0.031 µg/mL (≈ 0.0414 µM) | 64 µg/mL (≈ 85.6 µM) | 8 µg/mL (≈ 10.7 µM) | 0.125 µg/mL (≈ 0.167 µM) | > 64 µg/mL | > 64 µg/mL | 0.016 µg/mL (≈ 0.0214 µM) | 8 µg/mL (≈ 10.7 µM) | 0.031 µg/mL (≈ 0.0414 µM) | 128 µg/mL (≈ 171 µM) | > 256 µg/mL | 128 µg/mL (≈ 171 µM) | 128 µg/mL (≈ 171 µM) | 16 µg/mL (≈ 21.4 µM) | 0.03 µg/mL (≈ 0.0401 µM) | 0.06 µg/mL (≈ 0.0802 µM) | 0.008 µg/mL (≈ 0.0107 µM) | > 256 µg/mL | > 256 µg/mL | 0.12 µg/mL (≈ 0.16 µM) | MIC (Streptococcus pyogenes [10]): > 64 µg/mL
CC[C@H]1OC(=O)[C@@](C)(F)C(=O)[C@H](C)[C@@H](O[C@@H]2O[C@H](C)C[C@H](N(C)C)[C@H]2O)[C@](C)(OC)C[C@@H](C)C(=O)[C@H](C)[C@H]2N(CCCOc3cnc4ccccc4c3)C(=O)O[C@]12C |  |  |  |  |  |  |  |  |  | 16 µg/mL (≈ 19.6 µM) | 64 µg/mL (≈ 78.4 µM) | 64 µg/mL (≈ 78.4 µM) | 32 µg/mL (≈ 39.2 µM) | 8 µg/mL (≈ 9.8 µM) | 0.015 µg/mL (≈ 0.0184 µM) | 0.015 µg/mL (≈ 0.0184 µM) | 0.015 µg/mL (≈ 0.0184 µM) | 128 µg/mL (≈ 157 µM) | 64 µg/mL (≈ 78.4 µM) | 0.015 µg/mL (≈ 0.0184 µM) | 
CC[C@H]1OC(=O)[C@@](C)(F)C(=O)[C@H](C)[C@@H](O[C@@H]2O[C@H](C)C[C@H](N(C)C)[C@H]2O)[C@](C)(OC)C[C@@H](C)C(=O)[C@H](C)[C@H]2N(CC/C=C/c3cnc4ccccc4c3)C(=O)O[C@]12C |  |  |  |  |  |  |  |  |  | 16 µg/mL (≈ 19.7 µM) | 16 µg/mL (≈ 19.7 µM) | 16 µg/mL (≈ 19.7 µM) | 32 µg/mL (≈ 39.4 µM) | 8 µg/mL (≈ 9.85 µM) | 0.015 µg/mL (≈ 0.0185 µM) | 0.015 µg/mL (≈ 0.0185 µM) | 0.015 µg/mL (≈ 0.0185 µM) | 32 µg/mL (≈ 39.4 µM) | 32 µg/mL (≈ 39.4 µM) | 0.015 µg/mL (≈ 0.0185 µM) | 
